In test [1] the target is T1, NAD-dependent protein deacetylase sirtuin-1 (Homo sapiens) (UniProt Q96EB6).
T1 sequence (whole entry): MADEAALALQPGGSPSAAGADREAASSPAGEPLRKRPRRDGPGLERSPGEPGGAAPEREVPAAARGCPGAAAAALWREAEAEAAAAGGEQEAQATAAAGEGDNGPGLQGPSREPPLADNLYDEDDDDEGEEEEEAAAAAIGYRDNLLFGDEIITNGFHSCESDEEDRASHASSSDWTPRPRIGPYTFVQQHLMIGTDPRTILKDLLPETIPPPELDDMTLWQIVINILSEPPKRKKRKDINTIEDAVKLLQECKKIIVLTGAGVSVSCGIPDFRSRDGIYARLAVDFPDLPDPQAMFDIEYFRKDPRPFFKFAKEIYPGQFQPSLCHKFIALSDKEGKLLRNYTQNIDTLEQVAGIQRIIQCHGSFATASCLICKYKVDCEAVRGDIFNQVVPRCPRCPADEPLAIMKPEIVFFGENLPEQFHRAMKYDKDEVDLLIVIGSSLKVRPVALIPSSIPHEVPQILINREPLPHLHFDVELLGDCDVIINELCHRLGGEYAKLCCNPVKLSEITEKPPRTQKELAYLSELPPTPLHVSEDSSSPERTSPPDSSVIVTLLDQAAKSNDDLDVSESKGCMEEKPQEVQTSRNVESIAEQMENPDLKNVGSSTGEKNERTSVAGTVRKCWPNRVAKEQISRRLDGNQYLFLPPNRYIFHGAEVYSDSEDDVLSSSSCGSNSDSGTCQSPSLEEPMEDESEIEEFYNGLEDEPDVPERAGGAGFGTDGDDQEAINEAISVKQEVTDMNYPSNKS
The test can be described thus: Inhibition of human recombinant GST-tagged SIRT1 at 50 uM after 4 hrs by homogeneous fluorescent deacetylase assay.

Test [2] addresses T2, NAD-dependent protein deacetylase sirtuin-2 (Homo sapiens) (UniProt Q8IXJ6).
T2 sequence (whole entry): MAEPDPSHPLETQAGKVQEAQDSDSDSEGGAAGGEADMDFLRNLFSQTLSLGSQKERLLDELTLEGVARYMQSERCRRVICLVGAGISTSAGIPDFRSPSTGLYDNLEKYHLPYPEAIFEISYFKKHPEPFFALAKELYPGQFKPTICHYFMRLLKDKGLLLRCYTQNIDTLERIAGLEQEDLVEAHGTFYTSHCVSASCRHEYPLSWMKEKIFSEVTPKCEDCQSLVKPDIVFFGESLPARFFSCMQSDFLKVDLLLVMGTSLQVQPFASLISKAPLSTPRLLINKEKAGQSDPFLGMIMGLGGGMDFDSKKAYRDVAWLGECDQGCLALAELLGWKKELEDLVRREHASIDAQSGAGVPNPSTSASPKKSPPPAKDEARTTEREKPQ
The test is described as follows: Inhibition of human recombinant N-terminally His6-tagged SIRT2 at 50 uM after 4 hrs by homogeneous fluorescent deacetylase assay.

The target in test [3] is T1, NAD-dependent protein deacetylase sirtuin-1 (Homo sapiens). The test is described as follows: Activity at human recombinant GST-tagged SIRT1 assessed as conversion of acetyllysine substrate to 7-amino-4-methylcoumarin at 500 uM by fluorescence-based assay.
For test [4], the target named is T2, NAD-dependent protein deacetylase sirtuin-2 (Homo sapiens). The test can be described thus: Activity at human recombinant GST-tagged SIRT2 assessed as conversion of […] at 500 uM by fluorescence-based assay. Conditions: in the assay text read “His6-tagged” for “GST-tagged”. An outline of the steps:
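Analogues, with NAD for comparison, were supplied at 500 μM as cosubstrate in place of NAD, in 8.3% (v/v) DMSO. Reaction used Z-(Ac)Lys-AMC (10.5 μM), 4 h at 37 °C. Trypsin/nicotinamide development followed, then fluorescence at ex 390/em 460 nm. Conversion compared against a blank without cofactor.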

The text below walks through data of ChEMBL document CHEMBL1773060, “Two-step synthesis of novel, bioactive derivatives of the ubiquitous cofactor nicotinamide adenine dinucleotide (NAD)” (J Med Chem, 2011).

Calls of active or inactive are those of the source. No cut-off for these calls is given here. Bounds are passed on as bounds.

Take `Cc1ccc(-c2nc3c(N)ncnc3n2[C@@H]2O[C@H](COP(=O)(O)OP(=O)([O-])OC[C@H]3O[C@@H]([n+]4cccc(C(N)=O)c4)[C@H](O)[C@@H]3O)[C@@H](O)[C@H]2O)cc1`: the inhibition in test [1] was 20%.
Turning to `COc1ccc(-c2nc3c(N)ncnc3n2[C@@H]2O[C@H](COP(=O)(O)OP(=O)([O-])OC[C@H]3O[C@@H]([n+]4cccc(C(N)=O)c4)[C@H](O)[C@@H]3O)[C@@H](O)[C@H]2O)cc1`, in test [1], the inhibition is 18%.
On the same count and under the same terms, next, `NC(=O)c1ccc[n+]([C@@H]2O[C@H](COP(=O)([O-])OP(=O)(O)OC[C@H]3O[C@@H](n4c(-c5ccc(Cl)cc5)nc5c(N)ncnc54)[C@H](O)[C@@H]3O)[C@@H](O)[C@H]2O)c1`: 30%; `NC(=O)c1ccc[n+]([C@@H]2O[C@H](COP(=O)([O-])OP(=O)(O)OC[C@H]3O[C@@H](n4c(Br)nc5c(N)ncnc54)[C@H](O)[C@@H]3O)[C@@H](O)[C@H]2O)c1`: 31%.
As to `NC(=O)c1ccc[n+]([C@@H]2O[C@H](COP(=O)([O-])OP(=O)(O)OC[C@H]3O[C@@H](n4c(-c5ccco5)nc5c(N)ncnc54)[C@H](O)[C@@H]3O)[C@@H](O)[C@H]2O)c1`, the inhibition in test [1] is 16%; in test [2] it was 35%.
For `Nc1ncnc2c1nc(Br)n2[C@@H]1O[C@H](COP(=O)(O)O)[C@@H](O)[C@H]1O`, in that order: below 10% and below 10%.
For `Nc1ncnc2c1nc(Br)n2[C@@H]1O[C@H](CO)[C@@H](O)[C@H]1O`, in that order: below 10% and 16%.
For the compound `Nc1ncnc2c1nc(-c1ccccc1)n2[C@@H]1O[C@H](CO)[C@@H](O)[C@H]1O`, the inhibition in test [1] and in test [2] was below 10% in each case.
Take `NC(=O)c1ccc[n+]([C@@H]2O[C@H](COP(=O)([O-])OP(=O)(O)OC[C@H]3O[C@@H](n4c(-c5ccccc5)nc5c(N)ncnc54)[C@H](O)[C@@H]3O)[C@@H](O)[C@H]2O)c1`: the outcome in test [3] and in test [4] was Active. Besides, in test [1], the inhibition amounted to 17%.

By inhibition is commonly meant how much of the control response was suppressed.
